Test [1] has as its target T1, Histamine H3 receptor (Homo sapiens, UniProt Q9Y5N1). Nature of the test: Displacement of [3H]N-alpha-methyl-histamine from human histamine H3 receptor expressed in human HEK293-EBNA cells. In kind it is cell-based. A general note: Displacement assays read how much labelled ligand stays bound in the presence of the test substance.
The target in test [2] is T1, Histamine H3 receptor. In words: Agonist activity at human histamine H3 receptor expressed in human HEK293-EBNA cells by luciferase reporter gene assay. In kind it is functional, cell-based. Summed up:
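Human H3 receptor expressed individually in 293-EBNA cells; compounds tested for agonism at 10^-5 M in a luciferase reporter gene assay.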
On the technique in general: A reporter such as luciferase makes a cellular process visible.

In test [3] the target is T1, Histamine H3 receptor. In words: Antagonist activity at human histamine H3 receptor expressed in human HEK293-EBNA cells assessed as inhibition of histamine-induced response at 100 uM by luciferase reporter gene assay. The class given is functional, cell-based.

8 compounds from ChEMBL document CHEMBL1157786, “Investigation of the bioactive conformation of histamine H3 receptor antagonists by the cyclopropylic strain-based conformational restriction strategy” (J Med Chem, 2010) can be followed below.

Each structure is given as a SMILES string. Calls of active or inactive are those of the source. The rule behind the calls is not given here.

T1 sequence (Q9Y5N1 whole entry): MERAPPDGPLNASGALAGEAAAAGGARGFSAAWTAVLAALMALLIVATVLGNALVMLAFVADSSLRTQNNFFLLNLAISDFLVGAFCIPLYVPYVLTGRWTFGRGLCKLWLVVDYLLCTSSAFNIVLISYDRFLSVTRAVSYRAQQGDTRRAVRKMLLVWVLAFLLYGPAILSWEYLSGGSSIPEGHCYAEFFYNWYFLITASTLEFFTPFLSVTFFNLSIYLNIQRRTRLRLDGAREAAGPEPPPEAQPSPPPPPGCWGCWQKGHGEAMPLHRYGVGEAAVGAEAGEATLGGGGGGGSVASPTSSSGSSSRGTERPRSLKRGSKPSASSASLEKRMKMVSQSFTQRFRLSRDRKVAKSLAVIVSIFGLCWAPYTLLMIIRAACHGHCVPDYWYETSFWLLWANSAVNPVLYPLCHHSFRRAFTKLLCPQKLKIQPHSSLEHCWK

Regarding `CC[C@@H](CNCc1ccc(Cl)cc1)[C@H]1C[C@@H]1c1c[nH]cn1`, the Ki (commonly the equilibrium dissociation constant of an inhibitor or competing ligand from its target) at Histamine H3 receptor [1] turned out to be 6.7 nM. Besides, on Histamine H3 receptor [2], the outcome was inactive. Also, the inhibition (commonly the change of the read-out against control, counted positive when it falls) on Histamine H3 receptor [3] was 88%.

As to `CC[C@H](CNCc1ccc(Cl)cc1)[C@@H]1C[C@H]1c1c[nH]cn1`, the outcome at Histamine H3 receptor [2] was inactive. For the same compound, the inhibition at Histamine H3 receptor [3] turned out to be 73%.

`Clc1ccc(CNCC[C@H]2C[C@@H]2c2c[nH]cn2)cc1` displayed an inhibition constant (Ki) on Histamine H3 receptor [1] of 3.6 nM. The inhibition at Histamine H3 receptor [3] was determined as 100%.

For the compound `Clc1ccc(CNCC[C@@H]2C[C@H]2c2c[nH]cn2)cc1`, the affinity on Histamine H3 receptor [1], expressed as Ki, was 8.4 nM. For the same compound, the inhibition at Histamine H3 receptor [3] was 100%.

Compound `CC[C@@H](CNCc1ccc(Cl)cc1)[C@@H]1C[C@H]1c1c[nH]cn1` came in with an inhibitory constant (Ki) on Histamine H3 receptor [1] of 19.8 nM. The result on Histamine H3 receptor [2] was inactive. For the same compound, at Histamine H3 receptor [3], the inhibition is 95%.

For `CC[C@H](CNCc1ccc(Cl)cc1)[C@H]1C[C@@H]1c1c[nH]cn1`, the result on Histamine H3 receptor [2] was inactive. Besides, the inhibition on Histamine H3 receptor [3] amounted to 96%.

For `CC[C@H](CNCc1ccc(Cl)cc1)[C@@H]1C[C@H]1c1cnc[nH]1`, the Ki on Histamine H3 receptor [1] was 129 nM.

Regarding `CC[C@H](CNCc1ccc(Cl)cc1)[C@H]1C[C@@H]1c1cnc[nH]1`, on Histamine H3 receptor [1], the affinity corresponds to a Ki of 63 nM.
